pIC50: −log10 of the molar value.
What was measured:
[1] = system: A-427; experiment: In vitro inhibition of A-427 (human lung cancer) cell growth.; assay type: functional, cell-based
In short: (§1)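 Human cancer lines from ATCC, grown at 37 °C in sealed dishes in Eagle's MEM with 5% FCS. Cells were seeded at 40000 cells/mL and plated for 24 h before drug exposure. Six concentrations from 10^-5 to 10^-10 M were tested. Growth was read by MTT reduction to formazan at 570 nm (reference 630 nm), in sextuplicate. IC50 is the concentration giving 50% growth reduction versus control.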

[2] = system: A549; experiment: In vitro inhibition of A549 (human lung cancer) cell growth.; assay type: functional, cell-based; in short: as §1
[3] = system: J82; experiment: In vitro inhibition of J82 (human bladder cancer) cell growth.; assay type: functional, cell-based; in short: as §1
[4] = system: MCF7; experiment: In vitro inhibition of MCF-7 (human breast cancer) cell growth.; assay type: functional, cell-based; in short: as §1
[5] = system: PC-3; experiment: In vitro inhibition of PC-3 (human prostate cancer) cell growth.; assay type: functional, cell-based; in short: as §1
[6] = In vitro inhibition of T24 (human bladder cancer) cell growth.; assay type: functional, cell-based; conditions: T-24; in short: as §1
[7] = system: T47D; experiment: In vitro inhibition of T-47D (human breast cancer) cell growth.; assay type: functional, cell-based; in short: as §1
[8] = system: U373 MG; experiment: In vitro inhibition of U-373 MG (human glioblastoma) cell growth.; assay type: functional, cell-based, U-373MG ATCC; in short: as §1
[9] = system: HCT-15; experiment: In vitro inhibition of HCT-15 (human colon cancer) cell growth.; assay type: functional, cell-based; in short: as §1
[10] = system: LoVo; experiment: In vitro inhibition of LoVo (human colon cancer) cell growth.; assay type: functional, cell-based; in short: as §1
[11] = system: U-87 MG; experiment: In vitro inhibition of U-87 MG (human glioblastoma) cell growth.; assay type: functional, cell-based, U-87MG ATCC; in short: as §1
[12] = system: SW1088 (human); experiment: In vitro inhibition of SW1088 (human astrocytoma) cell growth.

| Structure (SMILES) | pIC50 [1] | pIC50 [2] | pIC50 [3] | pIC50 [4] | pIC50 [5] | pIC50 [6] | pIC50 [7] | pIC50 [8] | pIC50 [9] | pIC50 [10] | pIC50 [11] | pIC50 [12] |
| --- | --- | --- | --- | --- | --- | --- | --- | --- | --- | --- | --- | --- |
| O=C1c2nccc(Cl)c2C(=O)c2c(-c3ccccc3NC(=O)C(F)(F)F)ccnc21 | 6.22 | 7.15 | 5.48 | 7.22 | 6.05 | 6.70 | 5.68 | 7.05 | 8.00 | 7.22 | 7.30 | 5.42 |
| O=C1c2nc(O)ccc2C(=O)c2c(-c3ccccc3NC(=O)C(F)(F)F)ccnc21 | 7.40 | 7.30 | 5.68 | 7.52 | 6.05 | 7.30 | 6.70 | 7.40 | 7.22 | 7.40 | 7.40 | 7.22 |
| CCOC(=O)c1cnc2c(c1)-c1nc3ccccc3c3ccnc(c13)C2=O | 6.10 | 7.10 | 5.28 | 6.15 | 5.24 | 6.05 | 5.54 | 6.15 | 6.70 | 6.15 | 7.15 | 5.55 |
| O=C1c2ncccc2C(=O)c2c(-c3ccccc3NC(=O)C(F)(F)F)ccnc21 | 7.52 | 8.22 | 7.22 | 8.22 | 7.22 | 6.70 | 7.30 | 8.30 | 8.10 | 8.15 | 9.05 | 7.22 |
| O=C1c2nccc(Cl)c2C(=O)c2c(-c3ccccc3[N+](=O)[O-])ccnc21 | 5.46 | 6.05 | 6.30 | 5.74 | 5.30 | 5.26 | 6.10 | 5.32 | 5.55 | 5.41 | 5.70 | 5.27 |
| O=C1c2nccc(O)c2C(=O)c2c(-c3ccccc3[N+](=O)[O-])ccnc21 | 5.92 | 5.64 | 5.28 | 5.41 | 5.14 | 5.64 | 5.35 | 5.40 | 5.46 | 5.54 | 6.10 | 5.54 |
| Nc1ccnc2c1C(=O)c1c(-c3ccccc3[N+](=O)[O-])ccnc1C2=O | 5.26 | 6.22 | 5.52 | 5.51 | 5.29 | 5.44 | 5.26 | 5.51 | 6.30 | 5.24 | 5.57 | 5.32 |
| O=C1c2nccc(Br)c2-c2nc3ccccc3c3ccnc1c23 | 6.15 | 5.48 | 5.05 | 5.96 | 5.31 | 6.15 | 5.36 | 6.05 | 5.44 | 6.10 | 6.15 | 5.52 |
| CN(C)c1ccnc2c1-c1nc3ccccc3c3ccnc(c13)C2=O | 7.22 | 7.22 | 5.89 | 7.10 | 6.22 | 6.70 | 6.30 | 7.10 | 7.15 | 7.10 | 7.30 | 7.00 |
| COc1ccnc2c1C(=O)c1c(-c3ccccc3[N+](=O)[O-])ccnc1C2=O | 6.15 | 7.70 | 6.40 | 7.30 | 5.51 | 7.70 | 5.29 | 7.52 | 7.05 | 7.30 | 8.05 | 5.41 |
| O=C1c2nccc(-c3ccccc3NC(=O)C(F)(F)F)c2C(=O)c2c([N+](=O)[O-])ccnc21 | 5.35 | 6.05 | 5.41 | 6.15 | 6.22 | 5.27 | 5.37 | 6.05 | 6.22 | 6.05 | 5.33 | 5.22 |

Source: ChEMBL document CHEMBL1134779, “Synthesis and characterization of the antitumor activities of analogues of meridine, a marine pyridoacridine alkaloid” (J Med Chem, 2001)
